Reference: ChEMBL document CHEMBL1123902, “Synthesis and antiinflammatory and analgesic activity of 5-aroyl-1,2-dihydro-3H-pyrrolo[1,2-a]pyrrole-1-carboxylic acids. The 6-substituted compounds” (1987)

What was measured:
Format in all cases: functional
Mus musculus = species on record: Mus musculus; assay: Analgesic activity in mice by phenyl quinone-induced writhing assay with respect to aspirin.
Procedure, shortened: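 Phenylquinone-induced writhing in mice; potency expressed as ED50 with 95% confidence limits, relative to aspirin as reference; number of mice recorded per test.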

[1] = Ratio of MED GI erosion to ED30 for carrageenan rat paw was determined
Procedure, shortened: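 Therapeutic ratio calculated as the minimum erosive dose from the 7-day rat gastrointestinal erosion assay divided by the ED30 from the carrageenan rat paw edema assay.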

Rattus norvegicus [2] = species on record: Rattus norvegicus; assay: Antiinflammatory activity was determined by inhibition of cotton pellet granuloma in rats with respcet to Indomethacin
Rattus norvegicus [3] = species on record: Rattus norvegicus; assay: Antiinflammatory activity was determined by inhibition of adjuvant-induced arthritis in rats with respect to naproxen
Rattus norvegicus [4] = assay: Antiinflammatory activity was determined by inhibition of carrageenan-induced edema in rat paw with respect to phenylbutazone
Procedure, shortened: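 Carrageenan-induced rat paw edema; potency expressed as ED30 relative to phenylbutazone as reference; number of rats recorded.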

Rattus norvegicus [5] = species on record: Rattus norvegicus; assay: Gastrointestinal erosive activity was determined by 7-day chronic assay in rats; settings: 168 h, read-out: MED
Procedure, shortened: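 Chronic 7-day gastrointestinal erosion assay in rats; read-out is the minimum dose producing erosion (MED).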

Rattus norvegicus [6] = species on record: Rattus norvegicus; assay: Antiinflammatory activity was determined to inhibit cotton pellet granuloma in rats with respcet to Indomethacin
Rattus norvegicus [7] = species on record: Rattus norvegicus; assay: Antiinflammatory activity was determined to inhibit adjuvant-induced arthritis in rats with respect to naproxen
Rattus norvegicus [8] = species on record: Rattus norvegicus; assay: Antiinflammatory activity was determined by inhibition of cotton pellet granuloma in rats with respect to Indomethacin

SMILES	relative potency (Mus musculus)	Therapeutic index [1]	relative potency (Rattus norvegicus [2])	relative potency (Rattus norvegicus [3])	relative potency (Rattus norvegicus [4])	minimal effective dose (Rattus norvegicus [5])	relative potency (Rattus norvegicus [6])	relative potency (Rattus norvegicus [7])	ED30 (Rattus norvegicus [4])	relative potency (Rattus norvegicus [8])
O=C(c1ccc(Cl)cc1)c1c(Cl)cc2n1CCC2C(=O)O (stereo not given)	167	1	3	40	88	~0.2 mg/kg	–	–	–	–
Cc1cc2n(c1C(=O)c1ccc(Cl)cc1)CCC2C(=O)O (stereo not given)	167	5	2	3.5	122	0.6 mg/kg	–	–	–	–
CSc1ccc(C(=O)c2c(Cl)cc3n2CCC3C(=O)O)cc1 (stereo not given)	100	–	–	–	68	–	–	–	–	–
COc1ccc2cc([C@H](C)C(=O)O)ccc2c1 [NAPROXEN]	7	22	–	–	11	30 mg/kg	0.2	1	–	–
COc1ccc(C(=O)c2c(Cl)cc3n2CCC3C(=O)O)cc1 (stereo not given)	201	5	0.7	4	55	~1.3 mg/kg	–	–	–	–
Cc1ccc(C(=O)c2c(C)cc3n2CCC3C(=O)O)cc1 (stereo not given)	250	7	0.7	3	43	2.5 mg/kg	–	–	–	–
COCCc1cc2n(c1C(=O)c1ccc(F)cc1)CCC2C(=O)O (stereo not given)	1.1	–	–	–	–	–	–	–	≤ 0.3 mg/kg	–
COc1ccc2c(c1)c(CC(=O)O)c(C)n2C(=O)c1ccc(Cl)cc1 [INDOMETHACIN]	60	–	–	–	16	–	1	7	–	–
O=C(c1ccc(F)cc1)c1c(Cl)cc2n1CCC2C(=O)O (stereo not given)	151	3	1	13	139	~0.3 mg/kg	–	–	–	–
COCCCc1cc2n(c1C(=O)c1ccccc1)CCC2C(=O)O (stereo not given)	≤ 3	–	–	–	< 10	–	–	–	–	–
O=C(c1ccc(F)cc1)c1c(Br)cc2n1CCC2C(=O)O (stereo not given)	120	–	–	–	96	–	–	–	–	–
CCc1cc2n(c1C(=O)c1ccc(F)cc1)CCC2C(=O)O (stereo not given)	121	–	–	–	46	–	–	–	–	–
O=C(c1ccccc1)c1c(Cl)cc2n1CCC2C(=O)O (stereo not given)	246	1	0.6	< 8	10	~1.7 mg/kg	–	–	–	–
COc1ccc(C(=O)c2c(C)cc3n2CCC3C(=O)O)cc1 (stereo not given)	130	–	–	–	73	–	–	–	–	–
C1CCC(NC2CCCCC2)CC1.Cc1cc2n(c1C(=O)c1ccccc1)CCC2(C)C(=O)O (stereo not given)	40	–	–	–	< 7	–	–	–	–	–
COCCc1cc2n(c1C(=O)c1ccc(Cl)cc1)CCC2C(=O)O (stereo not given)	5	–	–	–	–	–	–	–	< 0.3 mg/kg	–
COCCc1cc2n(c1C(=O)c1ccccc1)CCC2C(=O)O (stereo not given)	7.6	–	–	–	–	–	–	–	≤ 0.3 mg/kg	–
Cc1cc(CC(=O)O)n(C)c1C(=O)c1ccc(Cl)cc1 [ZOMEPIRAC]	36	17	–	–	26	–	–	–	–	–
O=C(c1ccccc1)c1c(Br)cc2n1CCC2C(=O)O (stereo not given)	314	–	–	–	7.4	–	–	–	–	–
COCCCc1cc2n(c1C(=O)c1ccc(Cl)cc1)CCC2C(=O)O (stereo not given)	≥ 1.5	–	–	–	1.2	–	–	–	–	–
COCCCc1cc2n(c1C(=O)c1ccc(F)cc1)CCC2C(=O)O (stereo not given)	~1	–	–	–	< 3	–	–	–	–	–
Cc1ccc(C(=O)c2c(Cl)cc3n2CCC3C(=O)O)cc1 (stereo not given)	158	11	0.2	11	32	5 mg/kg	–	–	–	–
CS(=O)(=O)c1ccc(C(=O)c2c(Cl)cc3n2CCC3C(=O)O)cc1 (stereo not given)	≤ 0.8	–	–	–	< 1	–	–	–	–	–
CCc1cc2n(c1C(=O)c1ccccc1)CCC2C(=O)O (stereo not given)	108	–	–	–	26	–	–	–	–	–
Cc1cc2n(c1C(=O)c1ccccc1)CCC2C(=O)O (stereo not given)	250	5	–	1	43	1.7 mg/kg	–	–	–	1
Cc1cc2n(c1C(=O)c1ccc(F)cc1)CCC2C(=O)O (stereo not given)	302	12	1	3	103	1.2 mg/kg	–	–	–	–
